Sampled rows, rich in hits. Any-hit rate of the full collection: about 3.5%.
Env fusion inh = HIV envelope-mediated fusion inhibition; HeLa-JRFL Env/CEM21 cell fusion, luciferase; inhibition, % at 12.3 µM; 360,000 compounds, 1.1% hits; AID 651610;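 active means mean replicate inhibition score of at least 50 and every replicate individually at or above 50; inconclusive means only one of the two criteria met; inactive means mean below 50 and not all replicates reaching 50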;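 further: 0% = plate neutral controls and 100% = maraviroc near 300 nM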
DENV2 CPE rescue = inhibitors of DENV2 cytopathic effect; DENV2-infected cells, cytopathic effect rescue, plate reader; CPE inhibition, % at 9.99 µM; 350,000 compounds, 1.7% hits; in the data active means CPE inhibition above about 20%, passing the limit was not always enough; inconclusive means no clear call, values can overlap the other calls; tested in BHK-21 cells;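 further: 0% = median of neutral control wells and 100% = median of positive control wells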
PGC1a acetyl inh = modulators of PGC1a acetylation | U2OS PGC1a acetylation, AlphaScreen anti-acetyl-lysine; with virally co-expressed GCN5 acetyltransferase | 350,000 compounds, 0.17% hits | inhibition, % at 15.6 µM;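 active means every replicate shows inhibition of at least 40%; inconclusive means mean inhibition at least 40% but some replicate below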;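 further: 0% = neutral control wells and 100% = positive control wells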
FN deposit inh = fibronectin deposition inhibition. AH1F fibroblasts, Alexa488-fibronectin deposition fluorescence, overnight. 350,000 compounds, 0.086% hits. AID 743247. inhibition, % at 12.6 µM;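 active means mean inhibition across replicates of 30% or more, regardless of how many single replicates reach that level; inconclusive means mean under 30% yet at least half of replicates reach 30%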;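 further: positive control wells lacked labelled fibronectin entirely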
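Assay system: AH1F fibroblast monolayer, labelled fibronectin deposition. Amount: 10000 cells per well. Also added: labelled fibronectin 24 nM. Compound: single-point pinned compound. Incubation: cell attachment 1 h, compound and FN exposure overnight. Detection: fluorescence after three HBSS washes, excitation 485 nm, emission 525 nm. Read-out: inhibition of fibronectin deposition signal.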
PglD DTNB = inhibitors of Campylobacter jejuni PglD acetyltransferase | purified PglD enzyme, DTNB colorimetric CoA detection | inhibition, % at 12.5 µM | 360,000 compounds, 0.098% hits; in the data active means inhibition above about 16%, passing the limit was not always enough; inconclusive means no clear call, values can overlap the other calls
rRNA inh HTS = inhibits bacterial ribosomal RNA function over humanized ribosomes; AID 720706; GFP signal change (wild-type ribosome), % (test concentration not listed); 350,000 compounds, 1.6% hits; E. coli WT GFP vs humanized-ribosome RFP mutants, fluorescence, 24 h; hits give low values; DMSO median 0, no signal -100;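 active means significant combined selectivity score with lowered wild-type GFP, culture density cut under 30%, mutant RFP and density less affected; inactive means any of these conditions unmet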
PglD confirm = PglD (C. jejuni) inhibition confirmation; inhibition, % at 20 µM; 320 tested, under 10 active; shares compounds with PglD DTNB; Purified C. jejuni PglD, DTNB absorbance 412 nm;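 active means mean inhibition across replicates of at least 20% with every single replicate also at 20% or more; inconclusive means mean inhibition at least 20% but some replicate falls below 20%; inactive means mean inhibition under 20% and not all replicates reach it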;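 further: initial rate of CoA release by acetyl transfer from AcCoA to the UDP-4-amino sugar; 0% = median of neutral control wells and 100% = median of positive control wells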
Active calls of the source: *; ? = inconclusive; nt = no result shown; [ ] = dose if it differs, or a comment.

SMILES	Env fusion inh	DENV2 CPE rescue	PGC1a acetyl inh	FN deposit inh	PglD DTNB	rRNA inh HTS	PglD confirm
COc1ccc(CN(C)C[C@H]2Oc3ccc(NC(=O)NC(C)C)cc3CC(=O)N([C@H](C)CO)C[C@@H]2C)cc1	nt	4.4	0.8	nt	nt	4.0	nt
COC(=O)NCc1cccc(CNC(=O)OC)c1	nt	nt	3.7	nt	29.8*	nt	2.4
CS(=O)(=O)Nc1cccc(NC(=O)c2cccc3c(-c4cccnc4)coc23)c1	nt	nt	8.2	nt	35.0*	nt	0.7
C[C@@H]1CN([C@@H](C)CO)C(=O)Cc2cc(NC(=O)CCCCCC(=O)Nc3ccccc3N)ccc2O[C@@H]1CN(C)Cc1ccc(Cl)c(Cl)c1	12.6[16.7 µM]	11.4	-3.4	nt	4.5	-5.6	nt
O=S1(=O)CCO[C@H]2Cc3ccccc3[C@H]2N1Cc1ccc(F)cc1	-31.8	-14.4	-1.1	-1.7	27.4*	-30.4	-6.1
CCCN(C)C[C@H]1OCCCC[C@@H](C)Oc2ccc(NC(=O)c3ccccc3)cc2C(=O)N([C@H](C)CO)C[C@@H]1C	4.1[16.7 µM]	-1.5	6.0	nt	3.4	2.7	nt
COc1ccccc1NC(=O)N[C@@H]1CC[C@@H](CCn2cc(-c3ccccc3)nn2)O[C@H]1CO	14.6[16.7 µM]	1.0	-6.1	nt	4.3	-0.7	nt
O=C(O)CSc1nnc(-c2ccc3c(c2)OCO3)o1	-62.3	nt	7.5	-5.6	-6.5	nt	nt
COc1ccc(CONS(=O)(=O)c2ccc(NC(C)=O)cc2)cc1Cl	22.5	nt	-4.9	nt	21.8*	-3.5	3.3
C=C(C)Cn1c2ccc(NC(=O)NCc3ccccc3)cc2c(=O)n1C	-7.6	-2.2	-7.5	1.6	20.4*	-0.3	-6.7
CO[C@H]1CN(C)C(=O)c2ccc(NC(=O)Cc3ccccc3)cc2OC[C@@H](C)NC[C@@H]1C	-3.8[16.7 µM]	0.6	9.8	8.7	1.9	-1.4	nt
CCCCOc1ccc(CC(=O)NCC(=O)O)cc1	-0.3	nt	-2.9	1.8	23.3*	nt	-2.7
COc1ccc(C2CC(c3ccccc3)=NN2C(=O)COC(=O)/C=C/c2ccc(O)c(OC)c2)cc1 (centres undefined)	-5.1	?	0.3	-9.4	34.3*	6.1	6.8
C[C@H]1CN([C@@H](C)CO)C(=O)CCCn2cc(nn2)CO[C@@H]1CN(C)C(=O)Nc1ccc(C(C)(C)C)cc1	7.1	14.2	-5.2	6.8	-3.4	5.9	nt
O=C(NNS(=O)(=O)c1ccc(Cl)cc1)c1sccc1-n1cccc1	-14.2	nt	-49.0	-2.4	24.9*	nt	6.3
O=[N+]([O-])c1ccc(N/N=C/c2cccc(O)c2)cc1	-79.3	-1.8	nt	-8.8	9.8	-52.7	nt
CCOC(=O)CC1(C)N(S(=O)(=O)c2ccc(C)cc2)c2ccccc2N1S(=O)(=O)c1ccc(C)cc1	11.0	-1.4	nt	2.9	nt	4.3	nt
O=C(Oc1coc(CSc2nnc(NC(=O)C3CC3)s2)cc1=O)c1c(F)cccc1F	-10.6	5.2	6.5	3.1	63.4*	12.1	4.0
CC(C)(C)C(=O)O/N=C(\N)c1ccc([N+](=O)[O-])s1	16.5	-1.8	-10.6	2.3	nt	9.8	nt
C[C@H](CO)N1C[C@H](C)[C@H](CN(C)Cc2ccccn2)Oc2ncc(C#CC3CC3)cc2C1=O	-9.4[16.7 µM]	0.7	6.4	-3.5	2.9	2.0	nt
O=C(CCCCCCC(=O)NCc1ccccc1)NCc1ccccc1	-13.5	4.6	-0.9	6.2	83.6*	10.1	-12.7
COc1ccccc1N1CCN(Cc2ccc(OC)c(OC)c2OC)CC1	-15.6	nt	-12.0	-0.6	1.5	nt	nt
O=C(OCC(=O)N1CCCC1)c1cnc(Cl)c(Cl)c1	17.7	1.0	-6.3	0.9	25.2*	10.2	-10.5
Cc1c(C(=O)NC(C)C)sc2ncn(CC(=O)N3CCC(C)CC3)c(=O)c12	-0.9	nt	-5.2	nt	24.5*	6.7	-0.4
Cc1ccc[n+](CC(=O)Nc2cc(C(F)(F)F)ccc2Cl)c1	nt	nt	-5.0	nt	-3.0	nt	nt
CN(C(=O)c1ccc(NC(=O)Cc2cccc(NC(=O)C3CCN(C(=O)C4CC4)CC3)c2)cc1)C1CC1	-5.6	34.0*	-13.4	-2.8	25.4*	2.2	-0.9
COc1cc2cc(CCCOC(=O)c3ccc(C(F)(F)F)cc3)oc(=O)c2cc1OC	16.7	-18.3	-17.5	-5.2	34.7*	-17.1	5.6
CCn1c(SCc2nc3sc(C(=O)O)c(C)c3c(=O)[nH]2)nc2ccccc21	nt	nt	4.8	nt	27.6*	nt	47.3*
